# Bioassay records deposited in PubChem by Broad Institute.
# Xi reactivation – reactivates the inactive X chromosome in mouse fibroblasts | AID 743238 | activation, % at 7.58 µM | actives 0.055% (n = 360,000) | XiGFP mouse fibroblasts, % GFP-positive cells imaging, 3 d; cells co-treated with 5-aza-dC sensitizer; scaled so ellipticine positive control = 100%;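 active means mean normalized replicate activation at least 10% and every replicate at or above 10%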;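 further: 0% = median of on-plate neutral control wells and 100% = ellipticine 6 µM median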
#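 Material: XiGFP fibroblasts, SV40-immortalized. Buffer or medium: DMEM plus 5-aza-dC sensitizer. Compound: single concentration per compound, delivered by pin transfer. Times: 3 days compound exposure. Controls: ellipticine 6 µM.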
# E-sel inducer – E-selectin induction on HUVECs | P16581 | HUVEC E-selectin immunofluorescence imaging; normalized: neutral wells 0, TNF-alpha wells 100 | activation, % at 7.58 µM | actives 0.37% (n = 260,000) | AID 686992;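 active means mean E-selectin-positive cell signal at least 10% of the positive control, reached in at least 60% of replicates, without over 20% cell loss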
# Target sequence (P16581 whole entry, looked up): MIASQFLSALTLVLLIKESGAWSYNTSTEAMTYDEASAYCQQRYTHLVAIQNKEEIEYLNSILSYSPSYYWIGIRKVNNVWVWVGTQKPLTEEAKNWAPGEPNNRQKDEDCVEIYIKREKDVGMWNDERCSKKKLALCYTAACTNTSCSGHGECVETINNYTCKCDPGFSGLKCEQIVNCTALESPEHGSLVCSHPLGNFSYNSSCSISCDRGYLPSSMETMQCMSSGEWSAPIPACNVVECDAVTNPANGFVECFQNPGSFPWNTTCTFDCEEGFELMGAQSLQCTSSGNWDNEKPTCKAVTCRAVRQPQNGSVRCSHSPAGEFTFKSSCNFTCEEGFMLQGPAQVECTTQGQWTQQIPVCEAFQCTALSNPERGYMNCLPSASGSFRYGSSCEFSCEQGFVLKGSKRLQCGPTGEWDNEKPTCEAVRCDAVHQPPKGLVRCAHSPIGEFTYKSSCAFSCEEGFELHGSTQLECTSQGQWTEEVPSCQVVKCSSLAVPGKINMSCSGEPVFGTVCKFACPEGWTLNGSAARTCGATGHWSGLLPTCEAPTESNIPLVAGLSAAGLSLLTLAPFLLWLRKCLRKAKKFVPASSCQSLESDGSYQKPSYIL
#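 Assay system: HUVEC, human umbilical vein endothelial cells / Amount: 3,000 HUVEC/well / Controls: TNF-alpha positive control, DMSO neutral control / Compound dosing: single concentration / Medium: EGM-2 over gelatin coat / Evaluation: percent E-selectin-positive cells / Signal: immunofluorescence imaging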
# * = called active by the depositor; nt = not tested or not shown; ! = not confirmed by another sample. This is one part of a sample in which hits are shown more often than they occur.
SMILES,Xi reactivation,E-sel inducer
Cc1ccccc1S(=O)(=O)NCc1cccnc1,0.2,nt
CCNC(=O)C[C@@H]1CC[C@@H]2[C@@H](COc3ccc(NC(=O)Nc4ccc(F)cc4)cc3C(=O)N2C)O1,0.2,0.0
CCCCCC[n+]1ccccc1/C=C/c1ccc(N(C)C)cc1,16.3*,-0.1
CCOC(=O)c1nn(-c2ccc3ccccc3c2)cc1O,16.9*,0.0
COCC(=O)N1C[C@H](C)[C@@H](OC)CN(C)C(=O)c2cc(NC(=O)Nc3cccc(F)c3)ccc2OC[C@H]1C,1.2,0.0
Brc1cnc2nc(SCc3nc4ccccc4[nH]3)[nH]c2c1,0.1,52.8*
C[C@H](CO)N1C[C@H](C)[C@H](CN(C)Cc2ccccc2)Oc2c(NC(=O)Nc3cccc4ccccc34)cccc2C1=O,0.1,-0.3
CC[n+]1ccc(/C=C/c2ccc(N(C)C)cc2)c2ccccc21,0.1,114.6*
C[C@@H]1CCCCO[C@@H](CN(C)S(C)(=O)=O)[C@@H](C)CN([C@H](C)CO)C(=O)c2cc(NC(=O)CCCN(C)C)ccc2O1,-0.4,49.4*
CC(C)NC(=O)N(C)C[C@H]1Oc2ccc(NC(=O)Cn3cnnn3)cc2CC(=O)N([C@H](C)CO)C[C@@H]1C,0.1,-6.8
CN(CC(=O)Nc1ccc(Cl)c(Cl)c1)CC(=O)Nc1ccc2c(c1)OCO2,120.4*,22.7
O=C(C[C@H]1C[C@@H]2c3cc(NC(=O)Nc4ccccc4)ccc3O[C@@H]2[C@@H](CO)O1)NC1CCCCC1,0.4,-0.4
C[C@H]1CN([C@@H](C)CO)C(=O)Cc2cc(NS(=O)(=O)c3ccc(F)cc3)ccc2O[C@@H]1CN(C)C(=O)NC1CCCCC1,0.0,0.0
C/C(=N\NC(=O)c1cc(C(C)C)[nH]n1)c1ccco1,0.0,27.0*
COc1ccc(C#Cc2cnc3c(c2)C(=O)N([C@H](C)CO)C[C@H](C)[C@@H](CN(C)C(=O)CC2CC2)O3)cc1,-0.4,-0.5
O=C(N/N=C/c1ccc(OC(F)F)cc1)c1cc[n+]([O-])cc1,0.4,8.2
Cc1ccc(CNS(=O)(=O)c2ccc3c(c2)C(C)(C)C(=O)N3C)cc1,0.0,0.0
CO[C@@H]1CN(C)C(=O)c2ccc(NC(=O)c3cnccn3)cc2OC[C@@H](C)NC[C@H]1C,0.0,0.0
CC(C)NC(=O)Nc1cccc2c1O[C@H](CN(C)Cc1ccc(Cl)c(Cl)c1)[C@@H](C)CN([C@@H](C)CO)C2=O,-0.1,52.6*
C[C@@H]1CN([C@H](C)CO)C(=O)c2c(c3ccccc3n2C)-c2ccccc2CO[C@@H]1CN(C)S(=O)(=O)c1ccc(F)cc1,-0.2,nt
CCN1/C(=C\C(=S)Nc2ccccc2)Sc2ccccc21,0.1,0.4
COc1ccccc1C#Cc1ccc2c(c1)O[C@@H](CN(C)Cc1ccccc1)[C@@H](C)CN([C@H](C)CO)S2(=O)=O,0.2,0.0
CC(=O)N(C)C[C@H]1Oc2ccccc2C(=O)N(C)C[C@@H]1C,0.3,nt
C=CC[n+]1c(/C=C2\C=Cc3cc(C)ccc3N2CC)ccc2ccccc21,0.3,0.4
COc1ccc(S(=O)(=O)N(C)C[C@H]2Oc3ccc(NC(=O)c4ccncc4)cc3C(=O)N([C@H](C)CO)C[C@@H]2C)cc1,0.1,53.6*
SMILES,Xi reactivation,E-sel inducer
C[C@@H]1CN([C@H](C)CO)C(=O)c2cccc(NS(=O)(=O)c3cn(C)cn3)c2O[C@@H]1CN(C)C(=O)Nc1ccc(F)cc1,0.0,21.2
CNC(=O)C[C@H]1CC[C@@H]2[C@@H](COc3ccc(NC(=O)c4cccc(F)c4)cc3C(=O)N2C)O1,0.1,0.1
CCCCNc1nc2sc3c(c2c(=O)n1-c1cccc(Cl)c1)CCN(C)C3,0.1,nt
COc1cc(NC(=S)NCc2cccnc2)cc(OC)c1OC,0.0,27.2*
COc1ccc2c3c(n(C)c2c1)[C@@H](CO)N(C(=O)C1CC1)CC31CN(C)C1,0.4,-0.5
Cc1ccc(NC(=O)c2cc(C)nc3ccccc23)cc1,0.0,nt
C[C@H]1CN([C@@H](C)CO)C(=O)c2cc(NC(=O)Cn3cnnn3)ccc2O[C@H]1CN(C)S(=O)(=O)c1ccccc1,0.2,36.0*
COCC(=O)N1CC2(C1)CN(C(=O)c1ccccn1)[C@H](CO)c1c2c2ccc(OC)cc2n1C,0.6,nt
COc1ccc2c3c(n(C)c2c1)[C@H](CO)NCC31CCN(S(=O)(=O)c2ccccc2)CC1,0.0,0.1
C[C@@H]1CN([C@@H](C)CO)C(=O)c2cccc(NC(=O)CCCCCC(=O)Nc3ccccc3N)c2O[C@@H]1CN(C)Cc1ccc(Cl)c(Cl)c1,-0.7,-3.3
CC(C)NC(=O)Nc1cccc2c1O[C@H](CN(C)Cc1ccc(Cl)c(Cl)c1)[C@H](C)CN([C@@H](C)CO)C2=O,0.1,29.6*
O=C(NCc1ccccc1)C1C(=O)Nc2ccccc2C(=O)N1C1CCCC1 (stereo not given),0.0,-0.1
CC=Cc1ccc2n(c1=O)C[C@H]1[C@H](CO)[C@@H](C(=O)NCC(F)(F)F)[C@@H]2N1C(=O)C1CCCC1 (mixture of isomers),0.3,nt
CCCNC(=O)N1CC(=O)N2[C@H](CO)[C@H](c3ccc(C#Cc4ccccc4)cc3)[C@@H]2C1,0.5,nt
CC[n+]1c(/C=C/c2ccc(N(C)C)cc2)ccc2ccccc21,0.0,nt
C[C@@H]1CN([C@H](C)CO)S(=O)(=O)c2ccc(-c3ccncc3)cc2O[C@H]1CN(C)Cc1ccc(Oc2ccccc2)cc1,-0.1,131.1*
COc1ccc2c3c(n(C)c2c1)[C@@H](CO)N(C(C)=O)CC31CCN(Cc2cncnc2)CC1,0.3,nt
COc1ccc(S(=O)(=O)N(C)C[C@H]2Oc3ccc(NC(=O)CCCN(C)C)cc3C(=O)N([C@@H](C)CO)C[C@H]2C)cc1,0.4,97.0*
CC(C)NC(=O)Nc1ccc2c(c1)CC(=O)N([C@@H](C)CO)C[C@H](C)[C@H](CN(C)Cc1ccc(C(=O)O)cc1)O2,-0.2,41.7*
C[C@H](CO)N1C[C@H](C)[C@H](CN(C)Cc2ccncc2)Oc2ccc(NS(C)(=O)=O)cc2CC1=O,-0.1,256.7*
C[C@H]1CN([C@@H](C)CO)C(=O)c2cccc(NC(=O)Nc3ccccc3)c2O[C@H]1CN(C)S(=O)(=O)c1cn(C)cn1,-0.6,0.2
COc1ccc(C(=O)Nc2cc(C)c(NC(=O)c3ccccn3)cn2)cc1,0.1,nt
COc1cc(C(=O)NC(C)c2cc(C)ccc2C)ccc1OCC(=O)N1CCOCC1 (stereo not given),0.3,144.3*
